Each structure is given as a SMILES string.

Data on 24 molecules can be found in ChEMBL document CHEMBL4014344, “Discovery of the Soluble Guanylate Cyclase Stimulator Vericiguat (BAY 1021189) for the Treatment of Chronic Heart Failure” (J Med Chem, 2017).

The nature of series [1]: Clearance in rat hepatocytes at 1 uM up to 90 mins by LC-MS/MS analysis. The format is ADME, cell-based, Hepatocyte. The method, boiled down:
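Rat hepatocytes at 1 × 10^6 viable cells/mL (trypan blue-corrected) in Williams' medium E, 1 μM substrate, MeCN ≤1%, 37 °C, pH 7.4. Sampled at 2−90 min, quenched with MeCN, analysed by LC-MS/MS.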

Series [2] concerns the target T1, Guanylate cyclase soluble subunit alpha-1 (Rattus norvegicus) (UniProt P19686).
T1 sequence (whole entry): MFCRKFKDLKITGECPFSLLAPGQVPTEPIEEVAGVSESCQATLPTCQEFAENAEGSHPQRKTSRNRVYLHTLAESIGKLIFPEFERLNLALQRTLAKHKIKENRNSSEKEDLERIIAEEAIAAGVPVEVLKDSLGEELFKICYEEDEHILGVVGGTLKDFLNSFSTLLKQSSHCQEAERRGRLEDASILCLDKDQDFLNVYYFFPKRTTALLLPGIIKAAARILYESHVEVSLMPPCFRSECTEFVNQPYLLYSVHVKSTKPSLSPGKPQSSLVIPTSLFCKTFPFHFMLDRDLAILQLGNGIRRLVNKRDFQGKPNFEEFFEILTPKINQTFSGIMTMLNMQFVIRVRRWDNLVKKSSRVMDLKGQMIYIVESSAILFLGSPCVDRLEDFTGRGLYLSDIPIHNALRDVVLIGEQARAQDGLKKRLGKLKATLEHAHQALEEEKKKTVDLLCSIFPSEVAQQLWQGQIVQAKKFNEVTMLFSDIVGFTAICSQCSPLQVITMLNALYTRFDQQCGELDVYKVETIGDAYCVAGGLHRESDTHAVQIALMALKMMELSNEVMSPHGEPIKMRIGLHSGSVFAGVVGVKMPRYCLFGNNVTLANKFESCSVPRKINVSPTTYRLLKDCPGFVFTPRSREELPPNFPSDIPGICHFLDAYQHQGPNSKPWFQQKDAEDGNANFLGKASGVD
Nature of the series: Stimulation of rat recombinant sGCalpha1 subunit expressed in CHO cells using alpha-[32P]GTP as substrate assessed as >=3 fold increase in [32P]cGMP formation after 10 mins by radioimmunoassay. The format is cell-based.

Series [3] in a line: Clearance in iv dosed Wistar rat blood after 24 hrs by LC-MS analysis. Conditions: whole blood. In kind it is ADME, organism-based. An outline of the steps: (§1)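 Male Wistar rats and female beagle dogs. iv in plasma/DMSO (rat) or H2O/PEG 400/EtOH (dog). Oral gavage in H2O/PEG 400/EtOH for both. Rats jugular-catheterised ≥1 d before dosing. Usually >10 blood samples, at least two after 24 h. Plasma quantified by LC-MS with internal standard. CL, t1/2, Vss and F calculated from plasma curves. Blood clearance via blood/plasma ratio (20 min blood incubation).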

Series [4] in a line: Volume of distribution at steady state in iv dosed Beagle dog after 24 hrs by LC-MS analysis. The format is ADME, organism-based, Canis lupus familiaris. Conditions: in vivo, read-out: Vdss. The method, boiled down:
as §1

The nature of series [5]: Terminal half life in iv dosed Wistar rat blood after 24 hrs by LC-MS analysis. The format is ADME, organism-based. Conditions: whole blood, read-out: beta t1/2 (converted). An outline of the steps: as §1
Series [6] in a line: Oral bioavailability in Beagle dog administered via oral gavage after 24 hrs by LC-MS analysis. In kind it is ADME, organism-based, Canis lupus familiaris. Conditions: in vivo. An outline of the steps: as §1
A short description of series [7]: Plasma clearance in iv dosed Beagle dog after 24 hrs by LC-MS analysis. In kind it is ADME, organism-based, Canis lupus familiaris. An outline of the steps:
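Female beagle dogs were dosed iv in an H2O/PEG 400/EtOH formulation. Blood was collected into heparinized tubes, and plasma was obtained by centrifugation at 1000g and stored at −20 °C if needed. Drug was quantified by LC-MS (selected ion monitoring or high-resolution) against an internal standard. Clearance was calculated from the plasma concentration–time course.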

Series [8] is described as follows: Volume of distribution at steady state in iv dosed Wistar rat after 24 hrs by LC-MS analysis. In kind it is ADME, organism-based. The following applies: in vivo, read-out: Vdss. The method, boiled down:
as §1

Series [9] in a line: Oral bioavailability in Wistar rat administered via oral gavage after 24 hrs by LC-MS analysis. The format is ADME, organism-based. The following applies: in vivo. The method, boiled down:
as §1

The nature of series [10]: Terminal half life in iv dosed Beagle dog blood after 24 hrs by LC-MS analysis. The format is ADME, organism-based, Canis lupus familiaris. Conditions: whole blood, read-out: beta t1/2 (converted). An outline of the steps: as §1
Series [11] relates to Saphenous artery. Nature of the series: Vasorelaxant activity in normal Chinchilla rabbit saphenous artery ring administered at the beginning of the last resting period of 28 mins. The following applies: Oryctolagus cuniculus. The format is functional.
Series [12] concerns Saphenous artery. Nature of the series: Vasorelaxant activity in nirate-tolerant Chinchilla rabbit saphenous artery ring administered at the beginning of the last resting period of 28 mins in presence of sorbide dinitrate. Conditions: Oryctolagus cuniculus. The format is functional.
The nature of series [13]: Efflux ratio of apparent permeability in human Caco2 cells. Conditions: Caco-2. The format is ADME, cell-based. An outline of the steps: (§2)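 Caco-2 cells grown 14−16 d on inserts. Compound dissolved in DMSO and diluted to final 2 μM in HBSS with glucose (19.9 mM) and HEPES (9.8 mM). Added apically (A−B) or basolaterally, incubated 2 h at 37 °C. Both compartments analysed by LC-MS to calculate Papp. Efflux ratio = Papp B−A/Papp A−B. Lucifer yellow monolayer integrity check.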

Series [14] in a line: Apparent permeability across apical to basolateral side in human Caco2 cells at 2 uM after 2 hrs by LC-MS analysis. The format is ADME, cell-based. The following applies: Caco-2. The method, boiled down:
as §2
For orientation: Caco-2 cells form a polarised layer with tight junctions and transporters.

Series [15] in a line: Clearance in iv dosed Beagle dog blood after 24 hrs by LC-MS analysis. The format is ADME, organism-based, Canis lupus familiaris. Conditions: whole blood. An outline of the steps:
as §1

Turning to `CC1(C)CN(c2c(N)nc(-c3nn(Cc4ccccc4F)c4ncccc34)nc2N)C(=O)O1`, in series [1], the CLhep predicted at 1 µM was 21.7 mL/min/kg. In addition, the MEC in [2] came to 0.2 µM.

For the molecule `Nc1nc(-c2nn(Cc3ccccc3F)c3ncccc23)nc(N)c1NC(=O)OCC1CC1`, the CLhep predicted at 1 µM in series [1] was 23.3 mL/min/kg. Further, the MEC in series [2] turned out to be 0.2 µM.

On to `COC(=O)N(Cc1ccccc1F)c1c(N)nc(-c2nn(Cc3ccccc3F)c3ncccc23)nc1N`, for which the CLhep predicted at 1 µM in series [1] is 53.3 mL/min/kg. Besides, the MEC in series [2] stood at 0.1 µM.

Usually clearance stands for the volume of plasma or blood freed of the substance per unit of time. Read a high clearance as efficient removal. In general, bioavailability refers to dose-corrected exposure relative to a reference, in per cent. High values mean much systemic uptake, low ones little systemic uptake. As to `COC(=O)N(C)c1c(N)nc(-c2nn(Cc3ccccc3F)c3ncccc23)nc1N` [RIOCIGUAT], in series [1], the CLhep predicted at 1 µM is 3.33 mL/min/kg. Moreover, the values for the clearance in series [3] and in series [7] were 21.7 mL/min/kg and 5 mL/min/kg, respectively. Moreover, the Vd in series [4] turned out to be 0.7 L/kg; in series [8] it was 1.2 L/kg. The values for the half-life in [5] and in series [10] were 1.4 h and 2.4 h, respectively. For the same molecule, the results for the bioavailability in series [6] and in [9] were 79% and 46%, respectively. The MEC in [2] was 0.03 µM.

As a reminder, the IC50 is the point on the concentration scale where inhibition reaches its midpoint. As for `O=[N+]([O-])OCC(CO[N+](=O)[O-])O[N+](=O)[O-]` [NITROGLYCERIN], the IC50 with Saphenous artery [11] worked out at 1.9 nM; in the series with Saphenous artery [12], 9.6 nM.

By efflux ratio is commonly meant the permeability from basolateral to apical divided by that in the opposite direction, in the common usage. The term Papp A→B denotes how fast a substance crosses the layer from the apical side. Regarding `Nc1nc(-c2nn(Cc3ccccc3F)c3ncccc23)nc(N)c1NC(=O)OC1CCC1`, the efflux ratio in series [13] came to 25. Further, in series [1], the CLhep predicted at 1 µM was 23.3 mL/min/kg. Also, the MEC in series [2] was determined as 0.2 µM. In series [14], the Papp A→B at 2 h, 2 µM came out at 2.3 ×10⁻⁶ cm/s.

For the molecule `CCN(C(=O)OC)c1c(N)nc(-c2nn(Cc3ccccc3F)c3ncccc23)nc1N`, the CLhep predicted at 1 µM in series [1] was 11.7 mL/min/kg. Further, the MEC in series [2] stood at 0.2 µM.

Take `Nc1nc(-c2nn(Cc3ccccc3F)c3ncccc23)nc(N)c1N1CCOC1=O`: the CLhep predicted at 1 µM in [1] is 6.67 mL/min/kg. For the same molecule, the MEC in series [2] was 0.3 µM.

`Nc1nc(-c2nn(Cc3ccccc3F)c3ncccc23)nc(N)c1NC(=O)OCC(F)(F)F`: the CLhep predicted at 1 µM in series [1] is 35 mL/min/kg. For the same molecule, the MEC in series [2] worked out at 0.2 µM.

In the case of `Nc1nc(-c2nn(Cc3ccccc3F)c3ncccc23)nc(N)c1N1C[C@H](C(F)(F)F)OC1=O`, in [2], the MEC was 0.2 µM.

As to `COC(=O)N(CCO)c1c(N)nc(-c2nn(Cc3ccccc3F)c3ncccc23)nc1N`, in series [1], the CLhep predicted at 1 µM was 61.7 mL/min/kg. Moreover, the MEC in series [2] turned out to be 0.3 µM.

On to `COC(=O)N(Cc1ccc(F)cc1)c1c(N)nc(-c2nn(Cc3ccccc3F)c3ncccc23)nc1N`, for which the CLhep predicted at 1 µM in series [1] is 40 mL/min/kg. Besides, the MEC in [2] was found to be 0.7 µM.

Turning to `COC(=O)N(CC(F)F)c1c(N)nc(-c2nn(Cc3ccccc3F)c3ncccc23)nc1N`, the CLhep predicted at 1 µM in series [1] was 6.67 mL/min/kg. In addition, in series [2], the MEC is 0.1 µM.

As for `COC(=O)Nc1c(N)nc(-c2nn(Cc3ccccc3F)c3ncccc23)nc1N`, in series [13], the efflux ratio was 5. Further, in series [1], the CLhep predicted at 1 µM is 1.67 mL/min/kg. The MEC in [2] was 0.3 µM. Also, the Papp A→B at 2 h, 2 µM in series [14] is 7.9 ×10⁻⁶ cm/s.

For `COC(=O)Nc1c(N)nc(-n2nc(Cc3ccccc3F)c3ncccc32)nc1N`, the CLhep predicted at 1 µM in series [1] is < 1.67 mL/min/kg. For the same molecule, in series [3], the clearance was 16.7 mL/min/kg. The MEC in series [2] is 1.2 µM.

In the case of `CC(C)OC(=O)Nc1c(N)nc(-c2nn(Cc3ccccc3F)c3ncccc23)nc1N`, the CLhep predicted at 1 µM in series [1] was 15 mL/min/kg. The MEC in series [2] was 0.8 µM.

In the case of `Nc1nc(-c2nn(Cc3ccccc3F)c3ncccc23)nc(N)c1N1C[C@@H](C(F)(F)F)OC1=O`, the CLhep predicted at 1 µM in series [1] was 26.7 mL/min/kg. Further, in series [2], the MEC is 0.03 µM.

As to `COC(=O)Nc1c(N)nc(-c2nc(Cc3ccccc3F)n3ncccc23)nc1N`, in series [1], the CLhep predicted at 1 µM was < 1.67 mL/min/kg. Moreover, the clearance in [3] and in series [7] was 15 mL/min/kg in each case. In addition, the Vd in [4] is 2 L/kg; in [8] it was 0.3 L/kg. In addition, the half-life is 0.5 h in [5] and 1.8 h in series [10]. Also, the bioavailability in series [9] stood at 37%. Further, the MEC in series [2] amounted to 0.7 µM.

For `Nc1nc(-c2nn(Cc3ccccc3F)c3ncccc23)nc(N)c1NC(=O)OC1COC1`, the efflux ratio in [13] is 74. Besides, in [1], the CLhep predicted at 1 µM is 1.67 mL/min/kg. In addition, in series [2], the MEC turned out to be 2.3 µM. In [14], the Papp A→B at 2 h, 2 µM is 0.2 ×10⁻⁶ cm/s.

`COC(=O)Nc1c(N)nc(-n2nc(Cc3ccccc3F)c3ncc(F)cc32)nc1N`: the CLhep predicted at 1 µM in [1] is 1.67 mL/min/kg. The clearance is 5 mL/min/kg in series [3] and 3.33 mL/min/kg in series [15]. The Vd was found to be 1 L/kg in series [4] and 0.5 L/kg in series [8]. In addition, the half-life in series [5] was 1.5 h; in series [10], 4.1 h. Also, the bioavailability was 56% in series [6] and 26% in series [9]. For the same molecule, the MEC in [2] was found to be 0.5 µM.

With `COC(=O)N(CC(F)(F)F)c1c(N)nc(-c2nn(Cc3ccccc3F)c3ncccc23)nc1N`, the CLhep predicted at 1 µM in series [1] is 15 mL/min/kg. Further, the MEC in series [2] worked out at 0.1 µM.

For the molecule `COC(=O)N(Cc1cccc(F)c1)c1c(N)nc(-c2nn(Cc3ccccc3F)c3ncccc23)nc1N`, the CLhep predicted at 1 µM in series [1] was 53.3 mL/min/kg. In addition, the MEC in [2] amounted to 0.2 µM.

As to `COC(=O)Nc1c(N)nc(-c2nn(Cc3ccccc3F)c3nnccc23)nc1N`, in series [1], the CLhep predicted at 1 µM is < 1.67 mL/min/kg. Further, the clearance in series [3] was 63.3 mL/min/kg. Besides, in series [2], the MEC turned out to be 2 µM.

The molecule `COC(=O)Nc1c(N)nc(-c2nc(Cc3ccccc3F)c3ncccn23)nc1N` had a clearance in series [3] of 30 mL/min/kg. In addition, in [2], the MEC is 1.7 µM.
